According to ChEMBL document CHEMBL5303300, “EUbOPEN Chemogenomics Library - Multiplex” (2023):
“And” between values parts separate entries of the source, which are not always exact repeats. Identical values can stand only once.

System: HEK-293T
Assay: Multiplex assay against HEK293T
Type: toxicity, cell-based
Conditions: human, number of replicates 2
Method in brief: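 Live cells carried four stains from seeding: Hoechst33342, BioTracker Green Microtubule Cytoskeleton Dye, MitoTracker Red and Annexin V Alexa Fluor 680. They were imaged on a CQ1 microscope at 37°C and 5% CO2 after compound addition. Using CellPathfinder machine-learning gating, cells were split into Hoechst high-intensity objects or normal cells, normal cells into healthy, pyknosed or fragmented nuclei, and pyknosed cells into mitotic or apoptotic; tubulin, mitochondrial-mass and membrane-permeability phenotypes are per cents of healthy-nucleus cells.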

[1] = 12 h, 1 µM, compound concentration 1 uM
[2] = 12 h, 10 µM, compound concentration 10 uM
[3] = 24 h, 1 µM, compound concentration 1 uM
[4] = 24 h, 10 µM, compound concentration 10 uM
[5] = 48 h, 1 µM, compound concentration 1 uM
[6] = 48 h, 10 µM, compound concentration 10 uM

CC(C)c1cc(-c2ccc(F)c3ccccc23)nc(N)n1
Population Apoptotic (%) [1]: 45% and 56%
Population Fragmented Nuclei (%) [1]: 3%
Population Healthy Nuclei (%) [1]: 88% and 87%
Population Hoechst High Intensity Objects (%) [1]: 5%
Population Membrane Permeable-Phenotype (%) [1]: 2%
Population Mitochondria Different-Phenotype (%) [1]: 15%
Population Mitotic Cells (%) [1]: 54% and 43%
Population Normal (%) [1]: 94%
Population Pyknosed Nuclei (%) [1]: 8% and 9%
Population Tubulin-Different-Phenotype (%) [1]: 54% and 59%
Total Cell Count [1]: 775 and 598
Population Apoptotic (%) [2]: 62%
Population Fragmented Nuclei (%) [2]: 3% and 4%
Population Healthy Nuclei (%) [2]: 78% and 80%
Population Hoechst High Intensity Objects (%) [2]: 7%
Population Membrane Permeable-Phenotype (%) [2]: 1% and 0%
Population Mitochondria Different-Phenotype (%) [2]: 25% and 20%
Population Mitotic Cells (%) [2]: 37%
Population Normal (%) [2]: 92%
Population Pyknosed Nuclei (%) [2]: 18% and 15%
Population Tubulin-Different-Phenotype (%) [2]: 66% and 60%
Total Cell Count [2]: 434 and 448
Population Apoptotic (%) [3]: 49% and 36%
Population Fragmented Nuclei (%) [3]: 6% and 4%
Population Healthy Nuclei (%) [3]: 88%
Population Hoechst High Intensity Objects (%) [3]: 7% and 9%
Population Membrane Permeable-Phenotype (%) [3]: 2% and 3%
Population Mitochondria Different-Phenotype (%) [3]: 4% and 5%
Population Mitotic Cells (%) [3]: 50% and 63%
Population Normal (%) [3]: 92% and 90%
Population Pyknosed Nuclei (%) [3]: 5% and 6%
Population Tubulin-Different-Phenotype (%) [3]: 34% and 35%
Total Cell Count [3]: 1247 and 898
Population Apoptotic (%) [4]: 41% and 43%
Population Fragmented Nuclei (%) [4]: 7% and 6%
Population Healthy Nuclei (%) [4]: 84% and 82%
Population Hoechst High Intensity Objects (%) [4]: 7% and 6%
Population Membrane Permeable-Phenotype (%) [4]: 2% and 1%
Population Mitochondria Different-Phenotype (%) [4]: 14% and 12%
Population Mitotic Cells (%) [4]: 58% and 56%
Population Normal (%) [4]: 92% and 93%
Population Pyknosed Nuclei (%) [4]: 8% and 10%
Population Tubulin-Different-Phenotype (%) [4]: 46% and 42%
Total Cell Count [4]: 675 and 625
Population Apoptotic (%) [5]: 10% and 18%
Population Fragmented Nuclei (%) [5]: 16% and 10%
Population Healthy Nuclei (%) [5]: 81% and 85%
Population Hoechst High Intensity Objects (%) [5]: 9% and 10%
Population Membrane Permeable-Phenotype (%) [5]: 5%
Population Mitochondria Different-Phenotype (%) [5]: 0% and 1%
Population Mitotic Cells (%) [5]: 90% and 81%
Population Normal (%) [5]: 90% and 89%
Population Pyknosed Nuclei (%) [5]: 2% and 4%
Population Tubulin-Different-Phenotype (%) [5]: 17% and 23%
Total Cell Count [5]: 3182 and 1908
Population Apoptotic (%) [6]: 20% and 37%
Population Fragmented Nuclei (%) [6]: 14% and 10%
Population Healthy Nuclei (%) [6]: 81% and 86%
Population Hoechst High Intensity Objects (%) [6]: 8% and 7%
Population Membrane Permeable-Phenotype (%) [6]: 6% and 2%
Population Mitochondria Different-Phenotype (%) [6]: 2% and 3%
Population Mitotic Cells (%) [6]: 80% and 62%
Population Normal (%) [6]: 91% and 92%
Population Pyknosed Nuclei (%) [6]: 3% and 2%
Population Tubulin-Different-Phenotype (%) [6]: 26% and 24%
Total Cell Count [6]: 1507 and 1327

CC(C)(C)c1cnc(CSc2cnc(NC(=O)C3CCNCC3)s2)o1 [BMS-387032]
Population Apoptotic (%) [1]: 64% and 60%
Population Fragmented Nuclei (%) [1]: 3%
Population Healthy Nuclei (%) [1]: 69% and 77%
Population Hoechst High Intensity Objects (%) [1]: 17% and 10%
Population Membrane Permeable-Phenotype (%) [1]: 6% and 0%
Population Mitochondria Different-Phenotype (%) [1]: 54%
Population Mitotic Cells (%) [1]: 35% and 40%
Population Normal (%) [1]: 82% and 89%
Population Pyknosed Nuclei (%) [1]: 26% and 18%
Population Tubulin-Different-Phenotype (%) [1]: 75% and 77%
Population Apoptotic (%) [2]: 87% and 73%
Population Fragmented Nuclei (%) [2]: 6% and 3%
Population Healthy Nuclei (%) [2]: 77% and 90%
Population Hoechst High Intensity Objects (%) [2]: 18% and 15%
Population Membrane Permeable-Phenotype (%) [2]: 3% and 1%
Population Mitochondria Different-Phenotype (%) [2]: 66% and 67%
Population Mitotic Cells (%) [2]: 12% and 26%
Population Normal (%) [2]: 81% and 84%
Population Tubulin-Different-Phenotype (%) [2]: 84% and 85%
Population Apoptotic (%) [3]: 73% and 69%
Population Fragmented Nuclei (%) [3]: 6% and 5%
Population Healthy Nuclei (%) [3]: 70% and 72%
Population Hoechst High Intensity Objects (%) [3]: 22% and 14%
Population Membrane Permeable-Phenotype (%) [3]: 3% and 0%
Population Mitochondria Different-Phenotype (%) [3]: 58% and 61%
Population Mitotic Cells (%) [3]: 26% and 30%
Population Normal (%) [3]: 77% and 85%
Population Pyknosed Nuclei (%) [3]: 23% and 21%
Population Tubulin-Different-Phenotype (%) [3]: 69% and 71%
Population Apoptotic (%) [4]: 87% and 75%
Population Fragmented Nuclei (%) [4]: 9% and 5%
Population Healthy Nuclei (%) [4]: 73% and 85%
Population Hoechst High Intensity Objects (%) [4]: 19% and 17%
Population Membrane Permeable-Phenotype (%) [4]: 0%
Population Mitochondria Different-Phenotype (%) [4]: 80% and 78%
Population Mitotic Cells (%) [4]: 12% and 25%
Population Normal (%) [4]: 80% and 82%
Population Pyknosed Nuclei (%) [4]: 16% and 9%
Population Tubulin-Different-Phenotype (%) [4]: 84% and 89%
Population Apoptotic (%) [5]: 77% and 81%
Population Fragmented Nuclei (%) [5]: 7% and 4%
Population Healthy Nuclei (%) [5]: 71% and 77%
Population Hoechst High Intensity Objects (%) [5]: 21% and 16%
Population Membrane Permeable-Phenotype (%) [5]: 1% and 0%
Population Mitochondria Different-Phenotype (%) [5]: 62% and 68%
Population Mitotic Cells (%) [5]: 22% and 18%
Population Normal (%) [5]: 78% and 83%
Population Pyknosed Nuclei (%) [5]: 21% and 18%
Population Tubulin-Different-Phenotype (%) [5]: 64% and 65%
Population Apoptotic (%) [6]: 92% and 93%
Population Fragmented Nuclei (%) [6]: 9% and 5%
Population Healthy Nuclei (%) [6]: 71% and 86%
Population Hoechst High Intensity Objects (%) [6]: 23% and 19%
Population Membrane Permeable-Phenotype (%) [6]: 2%
Population Mitochondria Different-Phenotype (%) [6]: 83% and 86%
Population Mitotic Cells (%) [6]: 7% and 6%
Population Normal (%) [6]: 76% and 80%
Population Pyknosed Nuclei (%) [6]: 18% and 8%
Population Tubulin-Different-Phenotype (%) [6]: 85% and 89%

O=C1NC(=NCc2cccs2)SC1=Cc1ccc2ncccc2c1
Population Apoptotic (%) [1]: 54% and 38%
Population Fragmented Nuclei (%) [1]: 6% and 4%
Population Healthy Nuclei (%) [1]: 78% and 85%
Population Hoechst High Intensity Objects (%) [1]: 8% and 7%
Population Membrane Permeable-Phenotype (%) [1]: 4% and 2%
Population Mitochondria Different-Phenotype (%) [1]: 15% and 9%
Population Mitotic Cells (%) [1]: 45% and 61%
Population Normal (%) [1]: 91% and 92%
Population Pyknosed Nuclei (%) [1]: 15% and 10%
Population Tubulin-Different-Phenotype (%) [1]: 46% and 45%
Total Cell Count [1]: 632 and 733
Population Apoptotic (%) [2]: 54% and 69%
Population Fragmented Nuclei (%) [2]: 1% and 2%
Population Healthy Nuclei (%) [2]: 90% and 92%
Population Hoechst High Intensity Objects (%) [2]: 3% and 6%
Population Membrane Permeable-Phenotype (%) [2]: 4%
Population Mitochondria Different-Phenotype (%) [2]: 21% and 19%
Population Mitotic Cells (%) [2]: 45% and 30%
Population Normal (%) [2]: 96% and 93%
Population Pyknosed Nuclei (%) [2]: 7% and 5%
Population Tubulin-Different-Phenotype (%) [2]: 78% and 72%
Total Cell Count [2]: 644 and 684
Population Apoptotic (%) [3]: 40% and 31%
Population Fragmented Nuclei (%) [3]: 6% and 4%
Population Healthy Nuclei (%) [3]: 84% and 89%
Population Hoechst High Intensity Objects (%) [3]: 8%
Population Membrane Permeable-Phenotype (%) [3]: 3% and 2%
Population Mitochondria Different-Phenotype (%) [3]: 3% and 5%
Population Mitotic Cells (%) [3]: 59% and 68%
Population Normal (%) [3]: 91%
Population Pyknosed Nuclei (%) [3]: 9% and 6%
Population Tubulin-Different-Phenotype (%) [3]: 19% and 30%
Total Cell Count [3]: 1066 and 1062
Population Apoptotic (%) [4]: 63% and 77%
Population Fragmented Nuclei (%) [4]: 2%
Population Healthy Nuclei (%) [4]: 91% and 93%
Population Hoechst High Intensity Objects (%) [4]: 6% and 5%
Population Membrane Permeable-Phenotype (%) [4]: 2% and 1%
Population Mitochondria Different-Phenotype (%) [4]: 9% and 12%
Population Mitotic Cells (%) [4]: 36% and 22%
Population Normal (%) [4]: 93% and 94%
Population Pyknosed Nuclei (%) [4]: 5% and 4%
Population Tubulin-Different-Phenotype (%) [4]: 57% and 55%
Total Cell Count [4]: 699 and 690
Population Apoptotic (%) [5]: 14% and 11%
Population Fragmented Nuclei (%) [5]: 16% and 10%
Population Healthy Nuclei (%) [5]: 80% and 86%
Population Hoechst High Intensity Objects (%) [5]: 9% and 10%
Population Membrane Permeable-Phenotype (%) [5]: 5%
Population Mitochondria Different-Phenotype (%) [5]: 0% and 1%
Population Mitotic Cells (%) [5]: 85% and 88%
Population Normal (%) [5]: 90% and 89%
Population Pyknosed Nuclei (%) [5]: 3%
Population Tubulin-Different-Phenotype (%) [5]: 9% and 14%
Total Cell Count [5]: 2821 and 2321
Population Apoptotic (%) [6]: 45% and 59%
Population Fragmented Nuclei (%) [6]: 8% and 7%
Population Healthy Nuclei (%) [6]: 87% and 89%
Population Hoechst High Intensity Objects (%) [6]: 8% and 7%
Population Membrane Permeable-Phenotype (%) [6]: 2% and 0%
Population Mitochondria Different-Phenotype (%) [6]: 3% and 5%
Population Mitotic Cells (%) [6]: 54% and 40%
Population Normal (%) [6]: 91% and 92%
Population Pyknosed Nuclei (%) [6]: 3%
Population Tubulin-Different-Phenotype (%) [6]: 21% and 26%
Total Cell Count [6]: 740 and 737
